Assay outcomes deposited in PubChem BioAssay by several laboratories.
PolyA inh – polyadenylation inhibitors in yeast reporter cells, primary screen, luminescence, S. cerevisiae; S. cerevisiae SKY197-pL101 polyadenylation reporter, beta-gal luminescence; efflux-impaired pdr1/pdr3 knockout yeast; score 100 = 6 SD above DMSO; activity score, % at 12 µM; 0.02% of 300,000 active; AID 1875, 2009;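 active = lowest replicate activity score at least 50, where 100 means six control SD above control mean; inconclusive = lowest score under 50 but half or more replicates reach 50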;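 also: yeast exposed to compound for 9 h at 30 °C; higher score means more reporter readthrough which indicates perturbed polyadenylation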
Yeast superoxide – reduction of superoxide in aged yeast, primary screen, HTS; S. cerevisiae aged cells, superoxide DHE fluorescence; stronger effect = lower value; superoxide response (% of plate mean), % at 10 µM; 0.18% of 330,000 active; AID 2690, 2010;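 active = superoxide response under a set limit, about three screen SD below normal, cut at about 65% in these data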;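 also: yeast aged for seven days with compound at 30 °C before DHE staining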
STK33 inh – inhibitors of purified STK33 kinase, primary screen, biochemical, ADP-Glo luminescence, homogeneous, cell-free | Serine/threonine-protein kinase 33 (Homo sapiens), Q9BYT3 | MBP phosphorylation | inhibition, % at 10 µM | 0.073% of 320,000 active;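 active = inhibition at or above 25%, using the most active replicate where run in duplicate; inactive = inhibition below 25%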
GSK3B inh – human GSK3beta kinase inhibitors, primary screen, biochemical, cell-free homogeneous, HTS; GST-GSK3beta kinase, ADP-Glo luminescence, 60 min; stronger effect = lower value; activity score (negative = inhibition), % at 10 µM; 0.038% of 300,000 active;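 active = more than half of replicate wells score below -50%, meaning over 50% inhibition versus plate controls; inconclusive = some replicates but at most half score below -50%; inactive = no replicate scores below -50%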
Target sequence (P49841 whole entry, looked up): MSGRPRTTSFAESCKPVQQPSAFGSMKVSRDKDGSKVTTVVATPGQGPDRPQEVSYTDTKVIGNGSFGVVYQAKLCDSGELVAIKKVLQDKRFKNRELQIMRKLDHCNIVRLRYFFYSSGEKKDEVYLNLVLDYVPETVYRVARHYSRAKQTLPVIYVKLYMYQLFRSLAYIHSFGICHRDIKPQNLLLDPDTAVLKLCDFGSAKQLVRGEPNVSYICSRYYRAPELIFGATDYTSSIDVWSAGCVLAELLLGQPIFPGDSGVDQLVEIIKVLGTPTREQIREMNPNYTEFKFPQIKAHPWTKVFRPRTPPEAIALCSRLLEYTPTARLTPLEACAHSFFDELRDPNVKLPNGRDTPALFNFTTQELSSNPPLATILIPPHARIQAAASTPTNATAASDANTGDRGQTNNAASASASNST
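Assay system: GST-fused GSK3beta enzyme, cell-free / Medium: Tris pH 7.5 buffer with MgCl2, DTT, BSA, heparin / Also added: peptide substrate plus 25 µM ATP (final) / Compound: 10 µM single point / Timing: kinase reaction with compound 60 min at room temperature / Detection: ADP-Glo luminescence / Benchmarks: DMSO neutral wells and GW8510 at 20 µM as positive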
AI-2 QS modul – Vibrio harveyi AI-2 quorum sensing modulators, primary screen, JMH597 strain, luminescence/OD600 ratio; activity change, % at 7.5 µM; 0.4% of 300,000 active; Vibrio harveyi JMH597 AI-2 luminescence/OD600 ratio, 9 h; stronger effect = lower value; strain lacks LuxN and CqsS sensors; 0 = neutral-control median; in the data active = activity change below about -75%, passing the limit was not always enough; inconclusive = no clear call, values can overlap the other calls;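 also: luminescence divided by OD600 gain over 9 h not by final OD600 alone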
GSK3 alpha inh – blockers of GSK3A enzyme activity – biochemical, luminescence, cell-free homogeneous, HTS, primary screen; Glycogen synthase kinase-3 alpha (Homo sapiens), P49840; GSK-3 alpha kinase, ADP-Glo luminescence, 60 min; inhibition, % at 10 µM; 0.1% of 320,000 active;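 active = more than half of replicates show inhibition above 20%; inconclusive = some but at most half of replicates above 20% inhibition; inactive = no replicate shows inhibition above 20%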;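 also: GST-tagged GSK-3 alpha with peptide substrate and 25 µM ATP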
A number is an active result; n = inactive; u = inconclusive; x = no result shown. Compounds with a hit are over-represented: about 0.72% of the library has one in this group of screens.

SMILES | PolyA inh | Yeast superoxide | STK33 inh | GSK3B inh | AI-2 QS modul | GSK3 alpha inh
S=C(NCc1ccccc1)Nc1cccc(Cl)c1 | n | n | n | n | -78 | n
CCC(=O)N(Cc1ccc(S(N)(=O)=O)cc1)C1CC(=O)N(c2ccccc2)C1=O (stereo not given) | n | n | n | n | n | n
COc1cc(/C=N/Nc2ccc(C(F)(F)F)cn2)ccc1O | n | n | 28 | n | n | n
CCCCc1nc(SCC(=O)N2CCOCC2)c2c(=O)n(C)c(=O)n(C)c2n1 | n | n | n | n | n | n
O=C(Cc1c[nH]c2ccccc12)NCc1ccncc1 | n | n | n | n | n | n
Cc1ccc(C(=O)OCCn2cc(C#N)c(=O)[nH]c2=O)cc1 | n | n | n | n | n | n
Nc1nc(Nc2ccccc2)sc1C(=O)c1ccccc1 | n | n | n | -71 | n | 92
CCN(CC)c1ccc(/C=C2\C(=O)c3ccc(C(=O)O)cc3C2=O)cc1 | x | n | 61 | x | x | n
COc1ccc(C(=O)c2sc(Nc3ccccc3)nc2N)cc1OC | n | n | n | n | n | 90
COCCN(Cc1ccccc1)C(=O)C1CCN(C(=O)Nc2ccccc2)CC1 | x | n | n | x | x | n
Cc1ccc2c(c1)-n1c(nc3cc(Cl)ccc3c1=O)C(CC(C)C)NC2=O (stereo not given) | x | n | n | x | x | n
CCOC(=O)C1CCN(C(=O)CCC2CCCC2)CC1 | n | n | n | n | n | n
O=C(OCCCCOC(=O)c1ccccc1)c1ccccc1 | n | n | n | n | n | n
O=C(OCCCOC(=O)c1ccc(O)cc1)c1ccc(O)cc1 | n | n | n | -80 | n | x
C=CCN=C(NC#N)SCC(=O)c1cccc(OC)c1 | n | n | n | -69 | n | 82
CC(C)(C)C(=O)NC(=S)Nc1sc2c(c1C(N)=O)CCC2 | n | n | n | n | n | 69
COc1cc(/C=N/n2c(-c3n[nH]c4c3CCC4)n[nH]c2=S)ccc1O | n | n | 40 | n | n | n
CCc1cc2cc(C)cc(C)c2[nH]c1=S | n | n | n | n | n | n
O=C(NC(=S)Nc1ccccc1Br)C1CC1 | n | n | n | n | -77 | n
O=C(Nc1nc(-c2ccccn2)cs1)c1ccc(Cl)s1 | n | n | n | n | -197 | n
CCNC(=O)NC(=O)C(C)OC(=O)Cc1coc2cc3c(cc12)CCC3 (stereo not given) | n | n | n | n | n | n
COc1ccc(CNc2ncnc3sccc23)cc1 | 114 | n | n | n | n | n
C=CCN=C(NC#N)SCc1ccccc1 | n | n | n | n | n | n
c1ccc(Oc2cc(-c3ccccc3)nc(-c3ccccc3)n2)cc1 | n | n | n | n | n | n
COc1ccc(N2CCN(C(=S)NC(C)c3ccccc3)CC2)cc1 (stereo not given) | n | n | n | n | n | n
SMILES | PolyA inh | Yeast superoxide | STK33 inh | GSK3B inh | AI-2 QS modul | GSK3 alpha inh
Fc1cccc(Nc2ncnc3[nH]ncc23)c1 | n | n | n | n | n | 53
O=C(NC(=S)NNC(=O)c1cc2ccccc2cc1O)c1ccco1 | n | n | n | n | n | n
CC(=O)NCCCC(=O)NN1C(=S)N(Cc2ccccc2)C(=O)C1CC(=O)Nc1cccc(C)c1 (stereo not given) | n | n | n | n | n | n
N#Cc1c(Cl)nsc1NN | n | n | n | n | n | n
O=C(NCc1ccc2c(c1)OCO2)Nc1ccc(Cl)cc1 | n | n | n | n | n | n
Cc1ccc(C(=O)NNC(=S)NC(=O)c2ccc(Cl)cc2)cc1 | n | n | n | n | -127 | n
O=C(Nc1ccccc1F)c1ccc([N+](=O)[O-])s1 | n | n | n | n | -115 | n
CCCC(C)c1nnc(NC(=O)CN2C(=O)c3ccccc3C2=O)s1 (stereo not given) | n | n | n | n | -88 | n
CC(=O)Nc1ccc(Nc2ncnc3c2cnn3-c2ccccc2)cc1 | n | n | n | n | n | n
CC(C)Cn1nc(NC(=O)c2cccs2)c2cc3ccccc3nc21 | n | n | n | n | n | n
CC(C)CC1Nc2ncnc(N3CCN(c4ccccc4)CC3)c2N(Cc2ccc(Br)cc2)C1=O (stereo not given) | n | n | n | n | n | n
COCc1c(C(=O)OCC(=O)NCCc2ccc(S(N)(=O)=O)cc2)oc2ccccc12 | x | 65 | n | x | x | n
Cc1ccc(S(=O)(=O)N(C)c2ccccc2)cc1 | n | n | n | n | n | n
Fc1ccc(-c2cnc[nH]2)cc1 | n | n | 29 | n | n | n
NC(=O)c1cc(N2C(=O)C=CC2=O)ccc1Cl | n | n | n | n | -82 | n
CC(C)CC1Nc2ncnc(N3CCN(c4ccccc4)CC3)c2N(Cc2ccccc2)C1=O (stereo not given) | 84 | n | n | n | n | n
O=C(NCCNC(=O)c1ccccc1Br)c1cccnc1 | n | n | n | n | n | n
Cc1c(C(=O)N(CCO)Cc2ccccc2)oc2c(F)cccc12 | n | n | n | n | n | n
Nc1c(CO)nnn1-c1ccccc1 | n | n | n | n | n | 50
O=[N+]([O-])c1ccc(/C=N/Nc2ccnc3cc(Cl)ccc23)o1 | n | n | n | n | -185 | n
O=C(Cc1ccc(Cl)cc1)NNC(=S)NC(=O)c1cccnc1 | n | n | n | n | -88 | n
Cc1ccc(Nc2c(-c3ccc(C)o3)nc3ncccn23)cc1 | 57 | n | n | n | n | n
CCCCCCCCCC[N+](C)(C)CC/C=C1/c2ccccc2Sc2ccc(Cl)cc21 | n | n | 32 | n | u | n
CCn1c(=O)c2ccccc2n(Cc2cccc([N+](=O)[O-])c2)c1=O | n | n | n | n | n | n
O=S(=O)(N/N=C\C=C\c1ccccc1)c1ccc(Br)cc1 | n | n | n | n | -92 | n
SMILES | PolyA inh | Yeast superoxide | STK33 inh | GSK3B inh | AI-2 QS modul | GSK3 alpha inh
CCCCCCCCCCC[N+](C)(C)CC/C=C1/c2ccccc2Sc2ccc(Cl)cc21 | n | n | 31 | n | -145 | n
CN(C)c1ccc(/C=N/NS(=O)(=O)c2ccc(Br)cc2)cc1 | n | n | n | n | -92 | n
Cc1ccc(S(=O)(=O)Nc2cccc3cccnc23)c([N+](=O)[O-])c1 | 72 | n | n | n | n | n
Clc1ccc2c(N/N=C/c3ccccc3Br)ccnc2c1 | n | n | n | n | n | n
COc1cc(/C=N/n2c(-c3ccccc3)n[nH]c2=S)ccc1O | n | n | 46 | n | n | n
O=C(O)C(Cc1cn[nH]n1)=NO | n | n | n | n | n | n
Cc1nc2[nH]c(=S)n(C)c(=O)c2nc1C | n | n | n | n | n | n
